Laboratory results: publication PMC4858174 (Innate immunity, 2015)
No end group written: not given here.

Assays:
C3a receptor [1] = experiment: C3a-induced degranulation, LAD2 cells; format: cell-based, human; settings: LPS 1 and 10 μg/ml, C3a 10 nM, three experiments
Summary of the method: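 LAD2 cells (5 × 10^3 per well) in HEPES buffer with 0.1% BSA were pre-treated with buffer or E. coli LPS, then stimulated. Percent β-hexosaminidase release was taken against unstimulated cells lysed in 0.1% Triton X-100. Mean ± SEM, three experiments; two-way ANOVA with Bonferroni.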

C3a receptor [2] = experiment: C3a-induced Ca2+ mobilization, LAD2 cells; format: cell-based, human
Summary of the method: (§1)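 LAD2 cells, kept in StemPro-34 with 100 ng/ml hSCF, were loaded with indo-1 AM (1 μM) for 30 min at room temperature. They were washed and resuspended in HEPES-buffered saline at 0.2 × 10^6 cells per run. E. coli LPS (serotype R515) was given as a 2 min pre-incubation or premixed with the peptide, followed by C3a. Fluorescence was read at excitation 355 nm and emission 410 nm. Traces are representative of three experiments.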

[3] = system: LAD2 cells endogenously expressing MrgX2; experiment: Degranulation; format: cell-based, human; settings: for effect of E. coli-LPS on HDP-induced mast cell degranulation (summary): Discussion summary
[4] = system: untransfected RBL-2H3 cells, which do not express MrgX2; settings: no MrgX2; cited from earlier work
[5] = system: LAD2 cells endogenously expressing MrgX2; experiment: Ca2+ mobilization, LAD2 cells; format: cell-based, human; settings: for effect of E. coli-LPS on HDP-induced Ca2+ mobilization (summary): Discussion summary
Summary of the method: as §1

[6] = system: untransfected RBL-2H3 cells, which do not express MrgX2; settings: no MrgX2; cited from earlier work; remark: listed apart in the source
macrophages = settings: cited from earlier work

Substance | effect of E. coli-LPS on C3a-induced degranulation (C3a receptor [1]) | effect of mixture of E. coli-LPS and hBD3 on C3a-induced Ca2+ mobilization (C3a receptor [2]; LPS 1 μg/ml + hBD3 100 nM, then C3a 10 nM) | effect of E. coli-LPS on C3a-induced Ca2+ response (C3a receptor [2]; LPS 1 μg/ml preincubated, C3a 10 nM) | effect of E. coli-LPS on C3a-induced Ca2+ response (LL-37 experiment) (C3a receptor [2]; LPS 10 μg/ml, pre-incubated or mixed with LL-37 1 μM, C3a 10 nM) | effect of E. coli-LPS on HDP-induced mast cell degranulation (summary) [3] | effect of E. coli-LPS on hBD3-induced degranulation ([3]; LAD2, LPS 1 and 10 μg/ml, hBD3 100 nM, mean ± SEM of three experiments) | degranulation in untransfected RBL-2H3 cells, earlier work [4] | effect of E. coli-LPS on HDP-induced Ca2+ mobilization (summary) [5] | effect of premixed E. coli-LPS on hBD3-induced Ca2+ response ([5]; LAD2, LPS 1 μg/ml premixed with hBD3 100 nM) | effect of E. coli-LPS preincubation on hBD3-induced Ca2+ response ([5]; LAD2, LPS 1 μg/ml, 2 min preincubation, hBD3 100 nM) | intracellular Ca2+ response in LAD2 cells ([5]; hBD3 100 nM, not back to basal level even after 5 min) | Ca2+ mobilization in untransfected RBL-2H3 cells, earlier work [6] | inhibition of LPS-induced cytokine generation in macrophages, hBD3 (macrophages) | effect of E. coli-LPS on LL-37-induced degranulation ([3]; LAD2, LPS 10 μg/ml, LL-37 1 μM, three experiments) | effect of E. coli-LPS on LL-37-induced Ca2+ mobilization ([5]; LAD2, LPS 10 μg/ml, 2 min pre-incubation or added simultaneously, LL-37 1 μM)
C3a: anaphylatoxin C3a; native complement C3a from Complement Technology | did not inhibit the response to C3a | not affected | no effect | no effect on the response to C3a |  |  |  |  |  |  |  |  |  |  | 
Human β-defensin3 (GIINTLQKYYCRVRGGRCAVLSCLPKEEQIGKCSTRGRKCCRRKK; not fully specified; ends and bridges not checked; UniProt P81534 23-67, looked up) [hBD3] |  |  |  |  | almost complete inhibition | substantial inhibition | unresponsive | almost complete inhibition | to the same extent as the 2 min pre-incubation protocol | complete inhibition | sustained intracellular Ca^2+ response | unresponsive | inhibit LPS-induced cytokine generation in macrophages |  | 
LL-37: human cathelicidin, host defense peptide |  |  |  |  | almost complete inhibition |  | unresponsive | almost complete inhibition |  |  |  | unresponsive |  | blocked | ablated
